NALP1 inh = inhibitors of NALP1 inflammasome in yeast; inhibition, % at 10 µM; 0.61% of 280,000 active; S. cerevisiae NALP1/ASC/caspase-1 growth, X-gal OD620, 72 h; in the data active = inhibition mostly above about 24%, no sharp cut-off; inactive = mostly below about 32%
MC4R antagonist = human MC4R antagonism in cAMP assay. inhibition, % at 6.5 µM. AID 540295. MC4R-expressing cells, MTII-stimulated cAMP, LANCE TR-FRET. 0.48% of 360,000 active;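 active = inhibition above its plate's cutoff, the mean of tested wells on that plate plus 3 SD, cut at about 29% in these data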;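 also: 0% = Melanotan II alone and 100% = Melanotan II plus saturating MCL0020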
Target sequence (P32245 whole entry, looked up): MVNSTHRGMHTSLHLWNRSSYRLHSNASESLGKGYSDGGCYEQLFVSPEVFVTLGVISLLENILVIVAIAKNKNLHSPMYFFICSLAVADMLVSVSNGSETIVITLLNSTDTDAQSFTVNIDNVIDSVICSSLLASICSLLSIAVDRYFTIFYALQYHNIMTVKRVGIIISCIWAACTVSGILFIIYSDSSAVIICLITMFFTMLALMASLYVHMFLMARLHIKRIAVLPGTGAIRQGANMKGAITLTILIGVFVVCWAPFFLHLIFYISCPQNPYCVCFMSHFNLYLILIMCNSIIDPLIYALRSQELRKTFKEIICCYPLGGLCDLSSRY
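Assay system: U2OS-MC4R stable cell line; Also added: Melanotan II; Technique: Eu-cAMP/anti-cAMP TR-FRET, emission 671 nm; Times: 30-min compound, 1-h challenge, 1-h detection, room temperature.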
MC4R ag barr = human MC4R agonism via beta-arrestin. P32245. U2OS MC4R beta-arrestin complementation, luminescence; percent of melanotan II response, DMSO zero. activation, % at 8.9 µM. 0.98% of 360,000 active;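 active = activation above a per-plate cutoff, the mean activation of sample wells on that plate plus 3 SD, cut at about 8% in these data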
A1 inh = inhibitors of the anti-apoptotic protein A1, read as caspase activation | MEF A1-2A-BIM cells, Caspase-Glo 3/7 luminescence, 3 h; percent of clofoctol response, vehicle zero | 0.066% of 330,000 active | caspase activation, % (concentration not given with the values);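 active = over half of replicate activation scores above 10%, or exactly half above 10 with the replicate mean above 10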
TbMetRS inhib = blocks T. brucei methionyl-tRNA synthetase activity | inhibition, % at 11.9 µM | purified T. brucei MetRS, ATP depletion, Kinase-Glo luminescence | 0.4% of 360,000 active | AID 624268;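 active = inhibition above a per-plate cutoff of the control wells' mean inhibition plus 3 SD, cut at about 5.5% in these data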;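 also: 0% = DMSO wells median and 100% = median of wells with control inhibitor compound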
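Assay system: T. brucei methionyl-tRNA synthetase, purified | Medium: HEPES buffer with MgCl2, KCl, DTT, spermine, BSA, pyrophosphatase | Compound: 11.9 µM single point | Incubation: 15 min enzyme-compound preincubation, 2 h reaction, 10 min detection, 25 °C | Measured by: Kinase-Glo luciferase luminescence reporting remaining unconsumed ATP | Measure: % inhibition normalized to control-well medians | Replication: Singlicate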
NLRP3 yeast inh = NALP3 inhibition in yeast | Yeast reconstituted NLRP3/ASC/caspase-1, beta-gal luminescence, 24 h | inhibition, % at 10 µM | 0.39% of 330,000 active | AID 2825;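 active = inhibition of 50% or more; inactive = inhibition below 50%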;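 also: plate controls were induced DMSO wells for no effect and uninduced yeast grown without galactose for full effect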
Active calls of the source: *; · = no result shown. A selection: hits, their analogues and other compounds. The true share with any hit is near 2.5%.

SMILES	NALP1 inh	MC4R antagonist	MC4R ag barr	A1 inh	TbMetRS inhib	NLRP3 yeast inh
CC(=O)Oc1ccc2c(=O)c(-c3nc4ccccc4s3)coc2c1	28.0*	0.8	-3.6	-8.5	-0.5	18.0
CCN(CC)CCNc1nc(-c2ccc(OC)cc2)c(-c2ccc(OC)cc2)s1	-11.1	5.1	1.7	0.4	0.1	11.6
COc1ccc(C2CC(=O)C=C(NCc3ccccc3)C2)cc1 (centres undefined)	4.6	-4.8	-1.2	0.5	1.1	20.4
CCN1C(C)=CC(=O)[C@@H](O)[C@H]1c1ccccc1Br	·	6.2	0.1	·	-0.3	·
C=CCC[C@@H](Cc1ccc(F)cc1)C(=O)OC[C@H](Cc1c[nH]c2ccccc12)NC(=O)[C@@H](CC=C)CC(=O)N[C@H](CO)Cc1ccccc1	·	11.2	7.9	0.9	-0.2	13.7
CCOc1ccccc1NC(=O)COC(=O)c1ccc2ccccc2n1	·	-6.5	-1.2	-0.4	-0.6	17.7
Cc1cc(C)c(NC(=O)C2CCCCN2C)c(C)c1 (centres undefined)	40.2*	4.1	-2.7	0.3	-1.0	5.5
Cc1cc(NC(=O)c2cc(-c3cccc(Cl)c3)on2)no1	21.1	3.0	2.9	0.3	0.6	7.3
O=C(NCc1ccccn1)C1CCC(=O)N(Cc2ccc(Cl)cc2)C1 (centres undefined)	8.7	9.8	-1.8	1.9	0.7	-5.2
COc1cc(NC(=O)c2cc(-c3cccnc3)nc3ccc(Br)cc23)cc(OC)c1	13.4	3.1	8.2*	0.2	-0.7	17.2
C[C@@H]1CN([C@H](C)CO)C(=O)CCCn2nncc2CO[C@@H]1CN(C)S(=O)(=O)c1cccs1	·	9.5	0.3	·	-1.1	·
COc1ccccc1-c1noc(CSc2nc(N)cc(=O)[nH]2)n1	32.7*	-0.7	-0.5	0.0	-0.6	-0.9
CC(C)c1ccc(CN2CCN(C(=O)CCl)CC2)cc1	59.3*	-6.2	0.8	·	-1.4	·
CCc1ccc(NC(=O)CCc2nc3cccnc3n2Cc2ccc(OC)cc2)cc1	9.7	7.4	8.5*	-0.3	-0.7	9.3
COc1cccc(NC(=O)C2(C)CCCN2C(=O)C(C)C)c1OC (centres undefined)	·	1.4	-0.2	·	-0.1	·
COc1ccccc1NC(=O)c1ccc(Br)o1	27.7*	-0.4	0.0	-2.4	0.2	5.8
CN1CCC(N2CCN(C3CN(Cc4ccccc4)S(=O)(=O)C3)CC2)CC1 (centres undefined)	·	·	·	·	-1.0	·
Cc1csc2c(=O)sc(NC(=O)c3cccs3)nc12	·	-17.2	8.5*	-0.4	-0.3	22.4
CCOc1ccc(C(=O)NC(=S)Nc2ccc(N3CCCCC3)cc2)cc1[N+](=O)[O-]	-7.2	0.3	47.2*	-0.7	-0.1	17.4
Cc1cc2oc(C(=O)Nc3ccc(S(N)(=O)=O)cc3)c(C)c2cc1Cl	-4.8	-2.2	8.4*	-0.2	-0.3	15.4
Oc1cccc2ccc(Nc3ccccn3)nc12	31.5	3.4	8.7*	0.0	0.0	-3.6
O=C(CCCn1c(=O)[nH]c2ccsc2c1=O)NCc1cccs1	21.0*	4.3	-0.8	-0.1	-0.5	-10.4
CC(C)CCn1c(SCC(=O)Nc2ccccc2C(F)(F)F)nc2nccnc2c1=O	26.4	9.1	-0.7	0.5	-0.4	1.4
Oc1ccc(Cl)cc1-c1cc(C(F)(F)C(F)F)nc(-c2ccccc2)n1	42.9*	4.7	-1.1	0.3	-0.5	-2.7
CN1CCC(Oc2ccc(Sc3ccccc3)cc2)CC1	48.9*	-1.4	-0.1	0.9	0.2	14.7
SMILES	NALP1 inh	MC4R antagonist	MC4R ag barr	A1 inh	TbMetRS inhib	NLRP3 yeast inh
Cc1ccccc1NC(=O)C(=O)c1cn(C)c2ccccc12	1.6	-3.0	12.4*	-3.0	-1.4	9.1
CCCS(=O)(=O)NC(=O)C1(C)CCN(C(=O)c2ccco2)C1 (centres undefined)	·	1.8	-1.7	·	-0.5	·
CC1=CC(=O)C(C(C)C)=CC1=NC(=O)c1ccc(C)cc1	7.0	51.4*	0.5	-0.4	-0.1	0.7
COc1ccc(C=O)cc1COc1ccc(Cl)cc1[N+](=O)[O-]	9.8	-7.4	9.9*	0.6	-1.3	5.5
COc1cc(/C=N/NC(=O)c2cccnc2)ccc1OS(=O)(=O)c1ccc(F)cc1	·	2.4	-0.4	0.4	-0.5	-5.1
COc1ccc2nc(NC(C)=O)sc2c1	3.7	-3.7	-0.5	-5.9	-0.1	5.2
C=CCn1c(-c2cccc(Cl)c2)n[nH]c1=S	-6.1	12.1	-1.8	-1.2	-0.8	9.1
Cc1cnc(C(=O)OCC(=O)Nc2cccc(S(=O)(=O)N3CCOCC3)c2)cn1	·	1.6	-2.4	0.3	-0.1	-1.9
O=C(Nc1ccc(S(=O)(=O)Nc2ncccn2)cc1)C(F)(F)F	-0.9	8.6	-0.4	-0.1	-0.3	7.8
CCOC(=O)C1=C(CC)Nc2ccccc2N=C1NC(=O)c1cc(C)on1	·	7.0	-0.3	0.1	-0.1	12.6
CCN(CC)C(=O)C1CCN(S(=O)(=O)c2cccc3nonc23)CC1	43.1*	2.2	1.7	0.9	-0.4	-9.1
COc1ccc(C(=O)O)cc1NC(=S)NC(=O)C(c1ccccc1)c1ccccc1	6.5	18.5	3.0	0.9	-0.2	3.4
CC(NC(=O)c1ccco1)C1CCCO1 (centres undefined)	44.0*	6.5	-1.5	0.3	-1.6	-2.9
CCOC(=O)CCc1c(C)c2ccc(OCc3ccc([N+](=O)[O-])cc3)cc2oc1=O	3.2	11.0	13.1*	0.7	0.3	-5.8
COc1cccc(-c2cc(C(=O)N3C(C)CCCC3C)no2)c1 (centres undefined)	42.8*	3.7	2.3	0.2	0.0	10.1
O=C(Nc1ncc(Cc2ccc(SC(F)F)cc2)s1)c1ccc(OC(F)F)cc1	24.6	11.2	32.7*	0.0	-0.6	-4.1
CC(=O)Nc1cccc(NC(=O)c2ccccc2Cl)c1	·	5.8	-0.7	·	-0.3	·
CCCc1nnc(NC(=O)c2cc3ccccc3oc2=O)s1	40.4*	12.1	1.6	-5.4	-0.1	3.8
Cc1ccc(S(=O)(=O)N2CCN(C(=O)COC(=O)COc3ccccc3)CC2)cc1	29.4*	5.8	0.9	0.4	-0.6	-2.3
Cc1ccc(/C=N/NC(=O)CCCOc2ccc(Cl)cc2Cl)cc1[N+](=O)[O-]	18.4	5.6	9.0*	0.6	-0.6	-1.1
Cc1sc2ncnc(N3CCC(C(=O)Nc4nnc(SCc5ccccc5F)s4)CC3)c2c1C	·	10.1	0.2	-0.2	-0.3	8.6
CCOC(=O)C1=C(CSc2nccn2C)NC(=O)NC1c1ccc2c(c1)OCO2 (centres undefined)	11.7	4.5	9.2*	-0.6	-0.8	14.1
CCNC(=O)C1(C)CCN(C(=O)c2ccc(N(C)C)cc2)C1 (centres undefined)	·	-3.6	-0.8	·	0.0	·
C[C@H]1CN([C@@H](C)CO)S(=O)(=O)c2ccc(Br)cc2O[C@@H]1CN(C)C(=O)Cc1cccnc1	·	0.1	-0.9	·	-1.5	·

Bioassay records: PubChem, several laboratories
